In PMC7549103 (ACS Medicinal Chemistry Letters, 2020):
Values belong to the compound of their own block, whether it stands above or below them.

Columns and labels:
eLogD7.4 = format: physicochemical; conditions: pH 7.4
[1] = Retest of activity over time; format: physicochemical
MOLT-4 cells [2] = experiment: Cellular viability assay, MOLT-4 cells; format: cell-based, human
How it was run: (§1)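 MOLT-4 is used as the BCL-XL-dependent human cancer cell line, and RS4;11 as the BCL-2-dependent line. Test compounds were tested in both lines in parallel.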

RS4;11 cells = experiment: Cellular viability assay, RS4; format: cell-based; conditions: Homo sapiens, RS4-11, 48 h, read-out: RS4;11 EC50
How it was run: as §1

[3] = Single dose pharmacokinetics in rats; format: in vivo, Sprague-Dawley rats; conditions: rat, single oral dose of 5 mg/kg
GST-BCL-XL = GST-BCL-XL (Homo sapiens, UniProt Q07817); format: binding; conditions: BCL-XL TR-FRET Ki ratio
GST-BCL-XL, sequence (Q07817 whole entry): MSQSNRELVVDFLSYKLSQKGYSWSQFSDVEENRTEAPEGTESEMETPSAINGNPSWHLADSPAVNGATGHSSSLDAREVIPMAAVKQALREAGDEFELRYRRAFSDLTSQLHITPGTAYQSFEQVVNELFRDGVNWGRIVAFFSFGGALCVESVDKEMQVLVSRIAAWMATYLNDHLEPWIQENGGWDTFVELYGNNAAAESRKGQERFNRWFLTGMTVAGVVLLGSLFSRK

MOLT-4 cells [4] = conditions: cytochrome c release, caspase-3/-7 activation, Annexin-V staining; cited from earlier work

- eLogD7.4 (eLogD7.4): 3.02
Compound: O=C(O)c1csc(N2CCc3cccc(C(=O)Nc4nc5ccccc5s4)c3C2)n1 [Compound 2]

- chromatographic logD (eLogD7.4): 2.85
Compound: O=C(O)c1cccc(N2CCc3cccc(C(=O)Nc4nc5ccccc5s4)c3C2)n1 [Compound 3]

- stability on storage (activity upon retest over time) [1]: lost activity upon retest over time
Compound: O=C(Nc1nc2ccccc2s1)c1cccc2c1CN(c1ccc(-c3ccn(Cc4ccccc4)c3)c(C(=O)O)n1)CC2 [Compound 5]

- EC50 (MOLT-4 cells [2]; Homo sapiens, MOLT-4, 48 h, read-out: MOLT-4 EC50, 10% HS, 48 hours): > 5 µM
Compound: O=C(Nc1nc2ccccc2s1)c1cccc2c1CN(c1ccc(-c3cnn(Cc4ccccc4)c3)c(C(=O)O)n1)CC2 [Compound 6]

- EC50 (RS4;11 cells): > 5 µM
- Cmax-coverage (total drug exposure) of the cellular EC50 [3]: approximately 3 fold
Compound: Cc1c(-c2ccc(N3CCc4cccc(C(=O)Nc5nc6ccccc6s5)c4C3)nc2C(=O)O)cnn1Cc1ccccc1 [Compound 10]
- activity in cells (in words) (MOLT-4 cells [2]; MOLT-4 (and RS4;11) cells, 10% human serum): low micromolar activity

- improvement in target affinity relative to parent 6 (GST-BCL-XL): ~11 fold
Compound: Cc1nn(Cc2ccccc2)c(C)c1-c1ccc(N2CCc3cccc(C(=O)Nc4nc5ccccc5s4)c3C2)nc1C(=O)O [Compound 11]

Compound: Cc1c(-c2ccc(N3CCc4cccc(C(=O)Nc5nc6ccccc6s5)c4C3)nc2C(=O)O)cnn1CC12CC3CC(CC(C3)C1)C2 [Compound 13]
- in vitro efficacy against MOLT-4, fold more potent than A-1155463 (1) (MOLT-4 cells [2]; 10% HS): 20 fold
- mechanism-based effects in MOLT-4 cells (MOLT-4 cells [4]): disrupted BCL-XL:BIM complexes and induced classical features of apoptosis
